Laboratory results reported in the M2OR odorant receptor database.
Numbering of substitutions follows the chain as printed.

Columns and labels:
Settings in all cases: stereoisomer not certain
[1] = target: T1, OR8I2 (Homo sapiens) (UniProt Q8N0Y5)
T1 sequence (whole entry): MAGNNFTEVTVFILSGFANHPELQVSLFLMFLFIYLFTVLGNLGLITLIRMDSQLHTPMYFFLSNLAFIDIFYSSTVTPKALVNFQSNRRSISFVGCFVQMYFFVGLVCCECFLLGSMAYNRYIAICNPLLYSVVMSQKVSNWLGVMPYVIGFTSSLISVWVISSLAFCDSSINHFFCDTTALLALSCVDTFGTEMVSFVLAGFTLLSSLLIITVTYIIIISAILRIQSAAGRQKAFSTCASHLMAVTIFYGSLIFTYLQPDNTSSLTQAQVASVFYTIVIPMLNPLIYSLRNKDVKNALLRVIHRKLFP
In short: (§1)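 Assay methods differ from source to source, frequently being transient luciferase assays in mammalian cell lines. For each receptor–molecule pair, the label responsive (active) applies when the original authors judged the measured signal statistically different from baseline, and non-responsive (inactive) applies otherwise.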

[2] = target: T2, OR8J1 (Homo sapiens) (UniProt Q8NGP2)
T2 sequence (whole entry): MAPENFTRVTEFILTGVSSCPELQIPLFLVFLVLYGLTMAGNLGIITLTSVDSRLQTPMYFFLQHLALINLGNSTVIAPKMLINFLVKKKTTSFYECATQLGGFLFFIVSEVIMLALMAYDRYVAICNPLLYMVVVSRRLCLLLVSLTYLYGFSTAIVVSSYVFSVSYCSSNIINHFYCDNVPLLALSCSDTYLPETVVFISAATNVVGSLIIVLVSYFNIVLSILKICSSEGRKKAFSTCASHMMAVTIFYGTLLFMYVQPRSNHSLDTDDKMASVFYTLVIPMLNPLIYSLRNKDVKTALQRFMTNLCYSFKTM
In short: as §1

[3] = target: T3, OR8J3 (Homo sapiens) (UniProt Q8NGG0)
T3 sequence (whole entry): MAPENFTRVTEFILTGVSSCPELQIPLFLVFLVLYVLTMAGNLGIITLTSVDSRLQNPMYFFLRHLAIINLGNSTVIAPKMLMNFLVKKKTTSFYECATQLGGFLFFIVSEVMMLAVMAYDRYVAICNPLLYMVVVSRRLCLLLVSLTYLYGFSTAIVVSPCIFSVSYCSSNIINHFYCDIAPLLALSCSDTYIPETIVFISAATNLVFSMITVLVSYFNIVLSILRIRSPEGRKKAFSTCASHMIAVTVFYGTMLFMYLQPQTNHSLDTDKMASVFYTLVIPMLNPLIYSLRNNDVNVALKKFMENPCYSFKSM
In short: as §1

[4] = target: T4, OR8K1 (Homo sapiens) (UniProt Q8NGG5)
T4 sequence (whole entry): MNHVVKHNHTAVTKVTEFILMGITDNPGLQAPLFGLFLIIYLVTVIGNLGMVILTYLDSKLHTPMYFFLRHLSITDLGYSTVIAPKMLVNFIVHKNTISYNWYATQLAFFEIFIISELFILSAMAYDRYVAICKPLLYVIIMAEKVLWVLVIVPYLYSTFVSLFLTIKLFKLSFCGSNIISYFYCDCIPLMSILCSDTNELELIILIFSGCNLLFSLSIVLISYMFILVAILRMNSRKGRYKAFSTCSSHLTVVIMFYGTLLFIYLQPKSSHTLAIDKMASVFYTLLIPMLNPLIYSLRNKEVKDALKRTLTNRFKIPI
In short: as §1

[5] = target: T5, OR8K3 (Homo sapiens) (UniProt Q8NH51)
T5 sequence (whole entry): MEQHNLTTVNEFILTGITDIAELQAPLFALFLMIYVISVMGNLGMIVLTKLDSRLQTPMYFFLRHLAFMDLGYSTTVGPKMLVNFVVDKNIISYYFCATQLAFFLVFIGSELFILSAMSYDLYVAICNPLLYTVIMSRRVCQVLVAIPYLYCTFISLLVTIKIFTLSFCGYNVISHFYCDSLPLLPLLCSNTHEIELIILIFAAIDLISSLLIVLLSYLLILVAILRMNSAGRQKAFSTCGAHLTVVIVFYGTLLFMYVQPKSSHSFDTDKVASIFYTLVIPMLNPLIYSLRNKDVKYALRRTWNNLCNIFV
In short: as §1

[6] = target: T6, OR8K5 (Homo sapiens) (UniProt Q8NH50)
T6 sequence (whole entry): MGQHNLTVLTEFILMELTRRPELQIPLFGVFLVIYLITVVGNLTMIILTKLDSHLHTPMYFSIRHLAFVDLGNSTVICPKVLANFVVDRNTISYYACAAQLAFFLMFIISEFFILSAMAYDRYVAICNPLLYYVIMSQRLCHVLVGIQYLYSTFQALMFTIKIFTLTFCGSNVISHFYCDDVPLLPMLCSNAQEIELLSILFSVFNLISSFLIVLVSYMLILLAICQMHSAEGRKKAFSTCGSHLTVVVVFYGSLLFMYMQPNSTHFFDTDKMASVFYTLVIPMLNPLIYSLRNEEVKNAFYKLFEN
In short: as §1

[7] = target: T7, OR8S1 (Homo sapiens) (UniProt Q8NH09)
T7 sequence (whole entry): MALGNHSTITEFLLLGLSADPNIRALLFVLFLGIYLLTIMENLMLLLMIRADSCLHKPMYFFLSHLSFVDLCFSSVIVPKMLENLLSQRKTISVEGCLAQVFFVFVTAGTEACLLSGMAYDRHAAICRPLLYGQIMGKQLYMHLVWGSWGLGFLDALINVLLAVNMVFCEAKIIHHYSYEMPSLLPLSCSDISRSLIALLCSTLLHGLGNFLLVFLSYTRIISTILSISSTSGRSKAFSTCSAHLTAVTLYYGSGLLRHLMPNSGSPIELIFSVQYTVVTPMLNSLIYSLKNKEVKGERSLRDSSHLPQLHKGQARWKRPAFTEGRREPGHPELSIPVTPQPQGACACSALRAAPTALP
In short: as §1

[8] = system: T8, OR8J1
T8 sequence (whole entry): T2 sequence (whole entry) with Y120C
In short: as §1

[9] = system: T9, OR8J3 E4V
T9 sequence (whole entry): T3 sequence (whole entry) with E4V
In short: as §1

[10] = target: OR8J2 (Homo sapiens) (UniProt Q8NGG1)
In short: as §1

Measured: odorant receptor agonist call

Sequence of OR8J2 (Homo sapiens) (Q8NGG1 whole entry): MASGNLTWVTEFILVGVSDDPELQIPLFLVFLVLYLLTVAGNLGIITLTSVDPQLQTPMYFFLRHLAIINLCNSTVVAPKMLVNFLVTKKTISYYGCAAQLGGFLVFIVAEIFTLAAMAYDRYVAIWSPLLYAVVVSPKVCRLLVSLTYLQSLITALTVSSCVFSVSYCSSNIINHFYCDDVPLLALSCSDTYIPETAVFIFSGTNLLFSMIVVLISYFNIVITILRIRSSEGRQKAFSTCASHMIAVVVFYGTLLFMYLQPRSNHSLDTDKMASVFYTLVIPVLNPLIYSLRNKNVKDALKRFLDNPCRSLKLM

CCCCCC(S)C(C)CO (stereo not given)
not listed: [8] | [9] | [10]
inactive: all other assays above

O=c1ccc2ccccc2o1
inactive: [6]

Cc1cnc(C)c(C)n1
not listed: [10]
inactive: all other assays above

CCCCC(S)C(C)CO (stereo not given)
not listed: [8] | [9] | [10]
inactive: all other assays above

CCCCCCC=CCCC=O
not listed: [10]
inactive: all other assays above

CC1=C(O)C(=O)C(C)O1 (stereo not given)
not listed: [10]
inactive: all other assays above

CCCC(S)CCOC(C)=O (stereo not given)
not listed: [10]
inactive: all other assays above

CC1=C(O)C(=O)OC1C (stereo not given)
not listed: [10]
inactive: all other assays above

O=C1CCOc2ccccc21
inactive: [6]

CCC(S)C(C)CO (stereo not given)
not listed: [8] | [9] | [10]
inactive: all other assays above

CC(=O)c1c(C)c([N+](=O)[O-])c(C(C)(C)C)c([N+](=O)[O-])c1C
not listed: [8] | [9]
inactive: all other assays above

CCC1OC(=O)C(O)=C1C (stereo not given)
not listed: [10]
inactive: all other assays above

CCC1OC(C)=C(O)C1=O (stereo not given)
not listed: [10]
inactive: all other assays above

CC(CO)CS (stereo not given)
not listed: [8] | [9] | [10]
inactive: all other assays above

CCCCCC(=O)C(C)C(C)=O (stereo not given)
not listed: [8] | [9] | [10]
inactive: all other assays above

CC1=NC(C)C(C)S1 (stereo not given)
not listed: [10]
inactive: all other assays above

CC1CCCCCCCCCCCCC(=O)C1 (stereo not given)
not listed: [8] | [9]
inactive: all other assays above
